Measured values: ChEMBL document CHEMBL1128479, “Synthesis and structure-activity relationships of stilbene retinoid analogs substituted with heteroaromatic carboxylic acids” (J Med Chem, 1995)
pEC50, pIC50: −log10 of the molar value.

How the values were obtained:
[1] = test system: HL-60; experiment: Transglutaminase activity in HL-60 cdm-1 cells; type: functional, cell-based; conditions: Homo sapiens
Summary of the method: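 Log-phase cells in RPMI 1640 with insulin/transferrin/selenide were pretreated with 1.25% DMSO for 18 h, then resuspended with retinoid or 0.1% ethanol control for 24 h. Lysate Tgase was measured as Ca2+-dependent [3H]putrescine conjugation to N,N-dimethylcasein.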

[2] = species: Mus musculus; experiment: Inhibition of tumor-promoter-induced ornithine decarboxylase in TPA-treated female hairless mice; type: functional
Summary of the method: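 Retinoids were applied dorsally in 100 μL acetone 1 h before TPA (40 nmol/mouse in acetone). Mice were killed 4 h later, epidermis scraped after 55 °C for 30 s, and homogenate supernatant assayed for ODC by 14CO2 release (benzethonium hydroxide trap). Activity was normalized to protein.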

[3] = species: Mus musculus; experiment: In vitro inhibition of chondrogenesis in mouse embryo limb bud cells; type: functional, cell-based
Summary of the method: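 Micromass cultures of day 11 mouse embryo forelimb bud cells (trypsin-EDTA dissociated, 200 000 cells/spot) in Eagle's MEM + 10% FBS. Retinoids 0.01 ng/mL–10 μg/mL (0.03 nM–30 μM) were added 24 h after plating, with ethanol vehicle (<1%). Cultures ended at 96 h, formalin/cetylpyridinium fixed, and cartilage nodules counted by image scan. Four replicates per concentration; IC50 from logarithmic curve fit.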

[4] = target: T1, Retinoic acid receptor RXR-alpha (Homo sapiens, UniProt P19793); experiment: Transcriptional activation of Retinoid X receptor RXR alpha
T1 sequence (P19793 whole entry): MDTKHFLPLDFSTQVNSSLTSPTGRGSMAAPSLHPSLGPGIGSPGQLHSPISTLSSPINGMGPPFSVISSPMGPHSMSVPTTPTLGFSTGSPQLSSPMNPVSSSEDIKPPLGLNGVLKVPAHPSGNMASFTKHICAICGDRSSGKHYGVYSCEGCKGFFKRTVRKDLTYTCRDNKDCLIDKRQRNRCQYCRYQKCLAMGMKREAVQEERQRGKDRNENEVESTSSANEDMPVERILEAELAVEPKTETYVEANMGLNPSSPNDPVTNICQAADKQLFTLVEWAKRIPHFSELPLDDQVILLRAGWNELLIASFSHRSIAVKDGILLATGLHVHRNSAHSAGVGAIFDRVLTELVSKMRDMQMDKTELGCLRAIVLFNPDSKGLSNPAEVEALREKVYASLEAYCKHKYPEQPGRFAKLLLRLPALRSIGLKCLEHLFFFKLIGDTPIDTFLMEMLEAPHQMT

[5] = target: T2, Retinoic acid receptor beta (Homo sapiens, UniProt P10826); experiment: Transcriptional activation of Retinoic acid receptor RAR beta
T2 sequence (P10826 whole entry): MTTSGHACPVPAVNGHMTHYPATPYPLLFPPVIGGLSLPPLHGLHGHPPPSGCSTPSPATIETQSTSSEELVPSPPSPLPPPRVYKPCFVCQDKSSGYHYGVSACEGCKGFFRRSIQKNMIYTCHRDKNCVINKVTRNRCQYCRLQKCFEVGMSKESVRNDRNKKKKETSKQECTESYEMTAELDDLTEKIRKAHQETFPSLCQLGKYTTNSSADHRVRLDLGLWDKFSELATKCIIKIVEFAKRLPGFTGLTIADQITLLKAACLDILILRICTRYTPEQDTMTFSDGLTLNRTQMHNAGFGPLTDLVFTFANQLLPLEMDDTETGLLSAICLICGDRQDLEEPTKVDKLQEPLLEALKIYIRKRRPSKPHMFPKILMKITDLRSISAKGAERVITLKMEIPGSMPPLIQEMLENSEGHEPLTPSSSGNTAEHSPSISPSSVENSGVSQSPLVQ

[6] = target: T3, Retinoic acid receptor alpha (Homo sapiens, UniProt P10276); experiment: Transcriptional activation of Retinoic acid receptor RAR alpha
T3 sequence (P10276 whole entry): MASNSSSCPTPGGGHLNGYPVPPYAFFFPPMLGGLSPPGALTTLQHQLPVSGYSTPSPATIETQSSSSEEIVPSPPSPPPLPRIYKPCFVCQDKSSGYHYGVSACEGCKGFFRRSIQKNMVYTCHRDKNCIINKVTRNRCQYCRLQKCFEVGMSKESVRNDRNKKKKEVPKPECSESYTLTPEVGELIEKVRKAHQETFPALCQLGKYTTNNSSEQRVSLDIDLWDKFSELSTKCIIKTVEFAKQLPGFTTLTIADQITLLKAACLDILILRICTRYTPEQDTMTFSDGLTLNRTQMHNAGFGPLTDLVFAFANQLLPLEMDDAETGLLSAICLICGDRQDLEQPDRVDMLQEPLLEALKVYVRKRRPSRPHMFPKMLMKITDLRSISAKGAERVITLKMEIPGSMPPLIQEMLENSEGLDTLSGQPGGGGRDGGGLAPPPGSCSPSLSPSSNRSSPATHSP

[7] = target: T4, Retinoic acid receptor gamma (Homo sapiens, UniProt P13631); experiment: Transcriptional activation of Retinoic acid receptor RAR gamma
T4 sequence (P13631 whole entry): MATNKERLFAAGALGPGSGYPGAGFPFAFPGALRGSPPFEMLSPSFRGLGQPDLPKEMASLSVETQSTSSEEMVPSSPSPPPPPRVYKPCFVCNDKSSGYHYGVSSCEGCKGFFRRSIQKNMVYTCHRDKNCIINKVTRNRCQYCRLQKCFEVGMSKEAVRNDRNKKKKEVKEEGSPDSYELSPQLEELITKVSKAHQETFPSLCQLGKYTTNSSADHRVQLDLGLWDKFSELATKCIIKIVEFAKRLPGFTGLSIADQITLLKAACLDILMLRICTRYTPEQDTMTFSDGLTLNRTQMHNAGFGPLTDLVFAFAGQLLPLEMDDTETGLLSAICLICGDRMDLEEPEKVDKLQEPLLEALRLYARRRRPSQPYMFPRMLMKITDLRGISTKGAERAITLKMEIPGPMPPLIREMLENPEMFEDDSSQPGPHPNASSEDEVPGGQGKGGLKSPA

In the case of `C/C(=C\c1ccc(C(=O)O)cc1)c1ccc2c(c1)C(C)(C)CCC2(C)C`, the pEC50 [1] was < 6.00, the IC80 [2] was 0.08 nmol and the pIC50 [3] was 10.22. The pEC50 [4] was < 5.00.

`C/C(=C\c1csc(C(=O)O)c1)c1cc2c(cc1C)C(C)(C)CCC2(C)C` was tested, and the pEC50 [5] was 5.97, the pEC50 [6] was < 5.00 and the pEC50 [4] was 6.95. The pEC50 [7] was < 5.00.

Work on `C/C(=C\c1ccc(C(=O)O)cc1)c1cc2c(cc1C)C(C)(C)CCC2(C)C` yielded a pEC50 [1] of 8.00, an IC80 [2] of 1.2 nmol and a pIC50 [3] of 8.10.

`C/C(=C\c1ccc(C(=O)O)s1)c1cc2c(cc1C)C(C)(C)CCC2(C)C` gave a pEC50 [1] of 8.30, an IC80 [2] of 5.4 nmol and a pIC50 [3] of 7.82. The pEC50 [5] was 7.64, the pEC50 [6] was < 5.00 and the pEC50 [4] was 7.96. For the same molecule, the pEC50 [7] was 7.43.

`C/C(=C\c1ccc(C(=O)O)cn1)c1cc2c(cc1C)C(C)(C)CCC2(C)C` was tested, and the pEC50 [5] was 7.68, the pEC50 [6] was 5.57 and the pEC50 [4] was 6.98. It also gave a pEC50 [7] of 6.43.

In the case of `C/C(=C\c1cc(C(=O)O)cs1)c1cc2c(cc1C)C(C)(C)CCC2(C)C`, the pEC50 [1] was 7.70, the IC80 [2] was > 300 nmol and the pIC50 [3] was 7.20. The pEC50 [5] was < 5.00, the pEC50 [6] was < 5.00 and the pEC50 [4] was 6.70. The pEC50 [7] was < 5.00.

For `C/C(=C\c1cccc(C(=O)O)c1)c1cc2c(cc1C)C(C)(C)CCC2(C)C`, the pEC50 [5] was < 5.00, the pEC50 [6] was < 5.00 and the pEC50 [4] was < 5.00. For the same molecule, the pEC50 [7] was < 5.00.

For `C/C(=C\c1ccc(C(=O)O)o1)c1cc2c(cc1C)C(C)(C)CCC2(C)C`, the pEC50 [5] was < 5.00, the pEC50 [6] was < 5.00 and the pEC50 [4] was 6.23. For the same molecule, the pEC50 [7] was < 5.00.

`CC1=C(/C=C/C(C)=C\C=C\C(C)=C\C(=O)O)C(C)(C)CCC1` [ALITRETINOIN] was tested, and the pEC50 [1] was 8.70, the IC80 [2] was 3.6 nmol and the pIC50 [3] was 7.24.

For `CC1=C(/C=C/C(C)=C/C=C/C(C)=C/C(=O)O)C(C)(C)CCC1` [TRETINOIN], the pEC50 [1] was 8.30, the IC80 [2] was 1.4 nmol and the pIC50 [3] was 7.51.
